Experimental data from ChEMBL document CHEMBL1122187, “Synthesis and antiviral activity of certain carbamoylpyrrolopyrimidine and pyrazolopyrimidine nucleosides” (1982).

Assays:
Assay type in all cases: functional, Chlorocebus sabaeus
Vero [1] = test: Percentage plaque reduction was determined against rift valley fever(RVF) virus in african green monkey kidney (vero,V) at a conc of 100-250 ug/mL. Toxic level(10 ug/mL)
Vero [2] = test: Percentage plaque reduction was determined against rift valley fever(RVF) virus in african green monkey kidney (vero,V) at a conc of 25-100 ug/mL. Toxic level(10 ug/mL)
Vero [3] = test: Percentage plaque reduction was determined against rift valley fever(RVF) virus in african green monkey kidney (vero,V) at a conc of 250-500 ug/mL. Toxic level(10 ug/mL)
Vero [4] = test: Percentage plaque reduction was determined against rift valley fever(RVF) virus in african green monkey kidney (vero,V) at a conc of <25 ug/mL. Toxic level(10 ug/mL)
Vero [5] = test: Percentage plaque reduction was determined against venezuelan equine encephalitis (VEE) virus in african green monkey kidney (vero,V) at a conc of 100-250 ug/mL. Toxic level(10 ug/mL)
Vero [6] = test: Percentage plaque reduction was determined against venezuelan equine encephalitis (VEE) virus in african green monkey kidney (vero,V) at a conc of 25-100 ug/mL. Toxic level(10 ug/mL)
Vero [7] = test: Percentage plaque reduction was determined against Sandfly fever (SF) virus in african green monkey kidney (vero,V) at a conc of 100-250 ug/mL. Toxic level(10 ug/mL)
Vero [8] = test: Percentage plaque reduction was determined against Sandfly fever (SF) virus in african green monkey kidney (vero,V) at a conc of 25-100 ug/mL. Toxic level(10 ug/mL)
Vero [9] = test: Percentage plaque reduction was determined against Sandfly fever (SF) virus in african green monkey kidney (vero,V) at a conc of 250-500 ug/mL. Toxic level(10 ug/mL)
Vero [10] = test: Percentage plaque reduction was determined against Sandfly fever (SF) virus in african green monkey kidney (vero,V) at a conc of <25 ug/mL. Toxic level(10 ug/mL)
In short: (§1)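 Infected Vero 24-well monolayers: virus adsorbed 1 h at 37 °C, then overlaid with agar holding dilutions of compound and incubated again at 37 °C with CO₂. Plaques were stained with crystal violet and counted. Inhibition was scored as % plaque reduction bands (10-30%, 31-60%, 61-90%), each tied to a drug concentration range.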

Vero [11] = test: Percentage plaque reduction was determined against pichinde(PICH) virus in african green monkey kidney (vero,V).Toxic level(10 ug/mL); in short: as §1
Vero [12] = test: In vitro antiviral activity against herpes simplex type 1 (HSV-1) virus was determined in african green monkey kidney (vero,V) expressed as virus rating. Toxic level(10 ug/mL)
In short: (§2)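 Cell monolayers (18 h) infected with 320 TCID50 of virus. Compound was added within 15–30 min at half-log dilutions from 1000 to 1 μg/mL. After 72 h at 37 °C in 5% CO2, CPE was scored 0–4 by microscopy. VR = sum of (virus control − treated) scores, halved at partially toxic levels, divided by 10 × test cups per drug level.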

Vero [13] = test: Percentage plaque reduction was determined against venezuelan equine encephalitis (VEE) virus in african green monkey kidney (vero,V) at a conc of 250-500 ug/mL. Toxic level(10 ug/mL)
Vero [14] = test: Percentage plaque reduction was determined against venezuelan equine encephalitis (VEE) virus in african green monkey kidney (vero,V) at a conc of <25 ug/mL
Vero [15] = test: Percentage plaque reduction was determined against yellow fever (YF) virus in african green monkey kidney (vero,V).Toxic level(10 ug/mL)
Vero [16] = test: Percentage plaque reduction was determined against pichinde(PICH) virus in african green monkey kidney (vero,V).Toxic level(32 ug/mL); 61-90; in short: as §1
Vero [17] = test: Percentage plaque reduction was determined against rift valley fever(RVF) virus in african green monkey kidney (vero,V) at a conc of 25-100 ug/mL. Toxic level(32 ug/mL); 61-90
Vero [18] = test: Percentage plaque reduction was determined against venezuelan equine encephalitis (VEE) virus in african green monkey kidney (vero,V) at a conc of 100-250 ug/mL. Toxic level(32 ug/mL)
Vero [19] = test: Percentage plaque reduction was determined against venezuelan equine encephalitis (VEE) virus in african green monkey kidney (vero,V) at a conc of 25-100 ug/mL. Toxic level(32 ug/mL)
Vero [20] = test: Percentage plaque reduction was determined against Sandfly fever (SF) virus in african green monkey kidney (vero,V) at a conc of 250-500 ug/mL; 10-30
Vero [21] = test: In vitro antiviral activity against parainfluenza type 3(para 3) virus was determined in african green monkey kidney (vero,V) expressed as virus rating. Toxic level(32 ug/mL); in short: as §2
Vero [22] = test: Percentage plaque reduction was determined against yellow fever(YF) virus in african green monkey kidney (vero,V).Toxic level(32 ug/mL); 61-90
Vero [23] = test: Percentage plaque reduction was determined against venezuelan equine encephalitis (VEE) virus in african green monkey kidney (vero,V) at a conc of 250-500 ug/mL. Toxic level(32 ug/mL)
Vero [24] = test: Percentage plaque reduction was determined against venezuelan equine encephalitis (VEE) virus in african green monkey kidney (vero,V) at a conc of <25 ug/mL. Toxic level(32 ug/mL)
Vero [25] = test: In vitro antiviral activity against herpes simplex type 1 (HSV-1) virus was determined in african green monkey kidney (vero,V) expressed as virus rating. Toxic level(32 ug/mL); in short: as §2
Vero [26] = test: In vitro antiviral activity against parainfluenza type 3(para 3) virus was determined in african green monkey kidney (vero,V) expressed as virus rating; in short: as §2
Vero [27] = test: In vitro antiviral activity against vaccinia(VV) virus was determined in african green monkey kidney (vero,V) expressed as virus rating; in short: as §2
Vero [28] = test: In vitro antiviral activity against herpes simplex type 1 (HSV-1) virus was determined in african green monkey kidney (vero,V) expressed as virus rating; in short: as §2
Vero [29] = test: Percentage plaque reduction was determined against pichinde(PICH) virus in african green monkey kidney (vero,V).Toxic level(320 ug/mL); in short: as §1
Vero [30] = test: Percentage plaque reduction was determined against pichinde(PICH) virus in african green monkey kidney (vero,V).; in short: as §1
Vero [31] = test: In vitro antiviral activity against herpes simplex type 1 (HSV-1) virus was determined in african green monkey kidney (vero,V) expressed as virus rating. Toxic level(320 ug/mL); in short: as §2
Vero [32] = test: In vitro antiviral activity against parainfluenza type 3(para 3) virus was determined in african green monkey kidney (vero,V) expressed as virus rating. Toxic level(320 ug/mL); in short: as §2
Vero [33] = test: Percentage plaque reduction was determined against rift valley fever(RVF) virus in african green monkey kidney (vero,V) at a conc of <25 ug/mL. Toxic level(320 ug/mL)
Vero [34] = test: Percentage plaque reduction was determined against venezuelan equine encephalitis (VEE) virus in african green monkey kidney (vero,V) at a conc of 250-500 ug/mL. Toxic level(320 ug/mL)
Vero [35] = test: Percentage plaque reduction was determined against Sandfly fever (SF) virus in african green monkey kidney (vero,V) at a conc of 25-100 ug/mL. Toxic level(320 ug/mL)

O=C1N=CN=C2C([C@@H]3O[C@H](CO)[C@@H](O)[C@H]3O)=NNC12 (stereo not given in full)
Plaque reduction (Vero [1]): 0%
Plaque reduction (Vero [2]): 0%
Plaque reduction (Vero [3]): 0%
Plaque reduction (Vero [4]): 0%
Plaque reduction (Vero [5]): 0%
Plaque reduction (Vero [6]): 0%
Plaque reduction (Vero [7]): 0%
Plaque reduction (Vero [8]): 0%
Plaque reduction (Vero [9]): 0%
Plaque reduction (Vero [10]): 0%
Plaque reduction (Vero [11]): >90%
Virus rating (Vero [12]): 0.1
Plaque reduction (Vero [13]): 0%
Plaque reduction (Vero [14]): 0%
Plaque reduction (Vero [15]): 0%

O=C1N=CN=C2C1C=CN2C1O[C@H](CO)[C@@H](O)[C@H]1O (stereo not given in full)
Plaque reduction (Vero [16]): 61%
Plaque reduction (Vero [17]): 61%
Plaque reduction (Vero [18]): 0%
Plaque reduction (Vero [19]): 0%
Plaque reduction (Vero [20]): 10%
Virus rating (Vero [21]): 0
Plaque reduction (Vero [22]): 61%
Plaque reduction (Vero [23]): 0%
Plaque reduction (Vero [24]): 0%
Virus rating (Vero [25]): 0

CSc1ncnc2c([C@@H]3O[C@H](CO)[C@@H](O)[C@H]3O)n[nH]c12
Virus rating (Vero [26]): 1.3
Virus rating (Vero [27]): 1.4
Virus rating (Vero [28]): 0.8

OC[C@H]1OC(n2ccc3c(Cl)ncnc32)[C@H](O)[C@@H]1O (stereo not given in full)
Plaque reduction (Vero [29]): >90%
Plaque reduction (Vero [30]): >90%
Virus rating (Vero [31]): 0.2
Virus rating (Vero [32]): 0.1
Plaque reduction (Vero [33]): >90%
Plaque reduction (Vero [34]): 0%
Plaque reduction (Vero [35]): 90%
